Measurements published in ChEMBL document CHEMBL4265911, “The synthesis and kinetic evaluation of aryl α-aminophosphonates as novel inhibitors of T. cruzi trans-sialidase” (Eur J Med Chem, 2018).

Assays:
Trans-sialidase [1] = target: T1, Trans-sialidase (Trypanosoma cruzi, UniProt Q26964); test: Inhibition of Trypanosoma cruzi trans-sialidase using CF3MuSA as substrate by UV/visible spectrophotometric method
T1 sequence (Q26964 whole entry): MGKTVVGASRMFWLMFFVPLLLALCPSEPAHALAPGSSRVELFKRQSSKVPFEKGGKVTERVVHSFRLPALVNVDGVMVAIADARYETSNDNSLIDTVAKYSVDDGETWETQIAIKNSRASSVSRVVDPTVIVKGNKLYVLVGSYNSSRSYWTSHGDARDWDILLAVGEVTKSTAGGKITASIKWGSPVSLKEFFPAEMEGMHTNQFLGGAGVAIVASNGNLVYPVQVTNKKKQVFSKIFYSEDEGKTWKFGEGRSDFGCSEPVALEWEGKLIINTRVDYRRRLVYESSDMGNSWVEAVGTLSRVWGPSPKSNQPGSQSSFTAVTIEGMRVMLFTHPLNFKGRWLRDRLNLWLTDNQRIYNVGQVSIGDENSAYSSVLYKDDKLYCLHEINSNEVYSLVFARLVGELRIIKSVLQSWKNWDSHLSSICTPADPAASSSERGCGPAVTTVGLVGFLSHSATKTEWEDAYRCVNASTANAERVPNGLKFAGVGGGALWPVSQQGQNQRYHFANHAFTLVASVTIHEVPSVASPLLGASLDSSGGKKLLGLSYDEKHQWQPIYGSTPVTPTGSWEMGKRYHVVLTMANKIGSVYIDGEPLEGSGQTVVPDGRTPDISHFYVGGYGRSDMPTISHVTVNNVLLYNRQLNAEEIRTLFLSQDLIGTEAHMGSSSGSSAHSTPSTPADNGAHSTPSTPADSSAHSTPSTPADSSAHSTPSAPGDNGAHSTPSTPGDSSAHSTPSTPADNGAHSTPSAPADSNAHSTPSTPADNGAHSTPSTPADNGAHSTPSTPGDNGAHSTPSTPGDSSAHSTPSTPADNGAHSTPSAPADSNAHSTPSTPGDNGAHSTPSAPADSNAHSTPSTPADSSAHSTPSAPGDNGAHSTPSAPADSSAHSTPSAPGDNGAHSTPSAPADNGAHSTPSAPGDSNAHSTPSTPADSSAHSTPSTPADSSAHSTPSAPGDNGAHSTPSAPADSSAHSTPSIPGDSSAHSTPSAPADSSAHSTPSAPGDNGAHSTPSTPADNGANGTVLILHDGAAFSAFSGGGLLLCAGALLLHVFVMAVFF

Trans-sialidase [2] = target: T1, Trans-sialidase; test: Non-competitive inhibition of recombinant HisA-tagged Trypanosoma cruzi trans-sialidase expressed in Escherichia coli BL21 (DE3) using varying levels of MuNANA as substrate by Lineweaver-burk plot analysis
Procedure, shortened: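 TcTS residual hydrolytic activity was measured with MuNANA at 0–400 µM across several set inhibitor concentrations, using the fluorometric method at 35°C and pH 7.5. Km/Vmax came from nonlinear fitting. Ki was fitted with competitive, non-competitive, uncompetitive and mixed models, and the best-fitting model was assigned as the mode. Lineweaver-Burk double-reciprocal plots were made at each inhibitor level.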

Trans-sialidase [3] = target: T1, Trans-sialidase; test: Inhibition of recombinant HisA-tagged Trypanosoma cruzi trans-sialidase expressed in Escherichia coli BL21 (DE3) using MuNANA as substrate pretreated for 10 mins followed by substrate addition by fluorescence assay
Procedure, shortened: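 Continuous fluorometric hydrolysis assay at 35°C in 20mM Tris-HCl, 50mM NaCl, pH 7.5, 0.01% Triton X100. TcTS (50 µg/mL) was preincubated 10 min with at least seven inhibitor levels (1 µM–15 mM), then MuNANA (200 µM) was added. 4-Methylumbelliferone was read at ex 360/em 460 nm, with rate taken as the linear-region slope. IC50 was set at 50% activity loss versus the no-inhibitor control; n=3 independent experiments.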

[4] = Solubility of the compound in pH 7.5 Tris-HCl buffer at >7.5 mM; format: physicochemical
[5] = Selectivity ratio of IC50 for Streptococcus pneumoniae neuraminidase A to IC50 for recombinant HisA-tagged Trypanosoma cruzi trans-sialidase expressed in Escherichia coli BL21 (DE3)
Sialidase A = Sialidase A (Streptococcus pneumoniae, UniProt P62575); test: Inhibition of Streptococcus pneumoniae neuraminidase A using MuNANA as substrate pretreated for 10 mins followed by substrate addition by fluorescence assay
Sequence of Sialidase A (P62575 whole entry): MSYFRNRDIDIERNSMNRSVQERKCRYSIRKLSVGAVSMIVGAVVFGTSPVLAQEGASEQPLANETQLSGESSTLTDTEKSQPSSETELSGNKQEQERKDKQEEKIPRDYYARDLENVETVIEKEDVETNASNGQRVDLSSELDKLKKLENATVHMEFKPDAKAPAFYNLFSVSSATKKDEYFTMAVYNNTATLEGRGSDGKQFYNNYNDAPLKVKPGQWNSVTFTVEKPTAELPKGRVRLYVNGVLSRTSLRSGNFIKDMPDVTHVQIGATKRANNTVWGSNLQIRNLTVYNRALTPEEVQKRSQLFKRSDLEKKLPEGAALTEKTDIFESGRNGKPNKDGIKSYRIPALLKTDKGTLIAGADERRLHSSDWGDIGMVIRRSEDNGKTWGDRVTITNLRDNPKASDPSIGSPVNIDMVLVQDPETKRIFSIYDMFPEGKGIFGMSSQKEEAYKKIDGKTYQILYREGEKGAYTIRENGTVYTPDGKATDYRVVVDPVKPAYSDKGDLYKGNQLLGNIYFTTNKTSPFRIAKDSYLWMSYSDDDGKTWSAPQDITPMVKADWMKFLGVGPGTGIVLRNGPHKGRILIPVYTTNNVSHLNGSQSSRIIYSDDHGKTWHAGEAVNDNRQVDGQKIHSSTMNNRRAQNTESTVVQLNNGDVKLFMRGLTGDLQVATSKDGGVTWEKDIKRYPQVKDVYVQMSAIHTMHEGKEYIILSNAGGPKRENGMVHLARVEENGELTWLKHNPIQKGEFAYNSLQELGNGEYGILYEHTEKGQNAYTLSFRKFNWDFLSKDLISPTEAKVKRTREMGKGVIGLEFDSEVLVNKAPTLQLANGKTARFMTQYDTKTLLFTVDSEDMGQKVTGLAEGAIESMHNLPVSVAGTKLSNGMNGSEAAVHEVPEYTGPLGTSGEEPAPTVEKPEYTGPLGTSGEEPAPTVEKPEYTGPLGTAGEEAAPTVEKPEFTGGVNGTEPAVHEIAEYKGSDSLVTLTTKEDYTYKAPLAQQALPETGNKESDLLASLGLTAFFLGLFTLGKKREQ

Sialidase = target: T2, Sialidase (Clostridium perfringens, UniProt P10481); test: Inhibition of Clostridium perfringens neuraminidase using MuNANA as substrate pretreated for 10 mins followed by substrate addition by fluorescence assay
T2 sequence (P10481 whole entry): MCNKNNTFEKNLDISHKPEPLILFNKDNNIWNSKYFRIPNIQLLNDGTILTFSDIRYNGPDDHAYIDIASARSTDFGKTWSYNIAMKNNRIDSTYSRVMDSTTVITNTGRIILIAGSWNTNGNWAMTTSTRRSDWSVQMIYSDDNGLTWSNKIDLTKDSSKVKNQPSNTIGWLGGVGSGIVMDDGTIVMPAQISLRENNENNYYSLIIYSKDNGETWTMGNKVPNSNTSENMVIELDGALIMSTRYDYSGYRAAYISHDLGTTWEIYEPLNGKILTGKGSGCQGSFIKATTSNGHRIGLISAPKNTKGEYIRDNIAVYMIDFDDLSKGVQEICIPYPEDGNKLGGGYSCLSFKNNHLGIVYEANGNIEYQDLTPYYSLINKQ

[6] = Selectivity ratio of IC50 for Clostridium perfringens neuraminidase to IC50 for recombinant HisA-tagged Trypanosoma cruzi trans-sialidase expressed in Escherichia coli BL21 (DE3)
Trans-sialidase [7] = target: T1, Trans-sialidase; test: Inhibition of recombinant Trypanosoma cruzi trans-sialidase expressed in Escherichia coli BL21 (DE3) using MuNANA as substrate after 10 mins in presence of [D-glucose-1-14C]lactose by liquid scintillation counting method
Trans-sialidase [8] = target: T1, Trans-sialidase; test: Inhibition of Trypanosoma cruzi trans-sialidase
Procedure, shortened: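 TcTS, point-mutated to aid crystallisation and expressed in E. coli BL21(DE3), at 50 µg/mL; pre-incubated 10 min at 35°C with ≥7 inhibitor levels (1 µM–15 mM). MuNANA (200 µM) then added. Buffer: 20 mM Tris-HCl, 50 mM NaCl, pH 7.5, 0.01% Triton X100. Continuous fluorescence (ex 360/em 460 nm), slope RFU/min. IC50 versus no-inhibitor control; n=3 independent experiments.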

[9] = compound: OC[C@@H](O)[C@@H](O[C@@H]1O[C@H](CO)[C@H](O)[C@H](O)[C@H]1O)[C@H](O)[C@@H](O)CO; test: Inhibition of recombinant HisA-tagged Trypanosoma cruzi trans-sialidase expressed in Escherichia coli BL21 (DE3) using 3-sialyl-lactose as donor measured after 15 mins by HPAEC-PAD

## Cc1ccc(S(=O)(=O)Nc2ccc(C(=O)/C=C/c3ccc(O)c(O)c3)cc2)cc1
Trans-sialidase [1]
  IC50: 0.9 µM

## O=P(O)(O)C(Nc1cccc2ccccc12)c1ccccc1 (racemic)
Trans-sialidase [2]
  Ki: 430 µM
Trans-sialidase [3]
  IC50: 470 µM

## O=P(O)(O)C(Nc1cccc2ccccc12)c1ccc(C(F)(F)F)cc1 (racemic)
Trans-sialidase [3]
  IC50: 290 µM

## COc1ccc(C(Nc2cccc3ccccc23)P(=O)(O)O)cc1 (racemic)
Trans-sialidase [3]
  IC50: 270 µM

## CC(=O)Nc1ccc(C(Nc2cccc3ccccc23)P(=O)(O)O)cc1 (racemic)
Trans-sialidase [2]
  Ki: 190 µM
Trans-sialidase [3]
  IC50: 230 µM

## O=P(O)(O)C(Nc1ccccc1-c1ccccc1)c1ccccc1 (racemic)
Trans-sialidase [3]
  IC50: 630 µM

## O=P(O)(O)C(Nc1cccc2ccccc12)c1ccc(Cl)cc1 (racemic)
Trans-sialidase [3]
  IC50: 710 µM

## O=P(O)(O)C(Nc1cccc2ccccc12)c1cc(C(F)(F)F)cc(C(F)(F)F)c1 (racemic)
Trans-sialidase [3]
  IC50: 2350 µM

## O=P(O)(O)C(Nc1ccccc1)c1ccccc1 (racemic)
[4]
  solubility: Soluble
Trans-sialidase [3]
  IC50: > 7500 µM

## O=P(O)(O)C(Nc1cccc(-c2ccccc2)c1)c1ccccc1 (racemic)
Trans-sialidase [3]
  IC50: 5580 µM

## O=P(O)(O)C(Nc1ccc2ccccc2c1)c1ccccc1 (racemic)
Trans-sialidase [3]
  IC50: 510 µM

## O=[N+]([O-])c1ccc(C(Nc2cccc3ccccc23)P(=O)(O)O)cc1 (racemic)
[5]
  Ratio IC50: 7 to 12
Sialidase A
  IC50: 1410 µM
Sialidase
  IC50: 2390 µM
Trans-sialidase [2]
  Ki: 140 µM
Trans-sialidase [3]
  IC50: 210 µM
[6]
  Ratio IC50: 7 to 12

## CC(=O)N[C@H]1[C@H]([C@H](O)[C@H](O)CO)OC(C(=O)O)=C[C@@H]1O [NEU5AC2EN]
Trans-sialidase [7]
  Ki: 12300 µM

## Cc1ncc(COP(=O)(O)O)c(C=O)c1O [PYRIDOXAL PHOSPHATE ANHYDROUS]
Trans-sialidase [8]
  Ki: 7300 µM

B1: Trans-sialidase (Trypanosoma cruzi), Q26964 (protein)
chain: T1 sequence (Q26964 whole entry)
[9]
  Km: 260 µM
